An excerpt weighted towards active compounds, which were near 2.9% of everything screened.
OX1R antag-1 – OX1R (HCRTR1) antagonists, primary screen, fluorescence, CHO/OX1R cells, Fluo-8 calcium, orexin A. Orexin/Hypocretin receptor type 1 (Homo sapiens), O43613. Fluo-8 calcium fluorescence. inhibition, % at 5 µM. 330,000 tested, 0.43% active. AID 434989, 2010;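 active = inhibition above its plate's threshold, mean inhibition of all tested compounds on the plate plus 3 SD, cut at about 37% in these data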;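 note: 0% = orexin A challenge wells and 100% = SB-334867-A antagonist wells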
Target sequence (O43613 whole entry, looked up): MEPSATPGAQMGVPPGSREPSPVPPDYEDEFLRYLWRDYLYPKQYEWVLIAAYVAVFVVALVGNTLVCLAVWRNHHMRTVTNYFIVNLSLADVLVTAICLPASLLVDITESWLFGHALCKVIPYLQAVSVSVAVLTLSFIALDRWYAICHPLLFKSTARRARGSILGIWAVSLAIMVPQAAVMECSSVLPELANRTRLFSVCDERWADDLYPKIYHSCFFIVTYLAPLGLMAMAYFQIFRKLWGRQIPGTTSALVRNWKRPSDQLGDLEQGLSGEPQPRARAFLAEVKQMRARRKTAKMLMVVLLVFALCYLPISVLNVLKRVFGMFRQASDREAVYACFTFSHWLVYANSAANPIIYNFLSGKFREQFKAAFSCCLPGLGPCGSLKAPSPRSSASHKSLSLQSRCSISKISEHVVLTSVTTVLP
M1 PAM parental – nonselective calcium activators in parental CHO-K1 cells, primary screen, counter-screen for M1 PAM project, cell-based, Fluo-8 calcium fluorescence, full deck, 1536-well. ATP EC20; 0% at ATP EC20, 100% at ATP max. 360,000 tested, 0.02% active. activation, % at 3 µM. AID 602247, 2012;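 active = activation above the run cutoff, the mean activation of all test compounds plus 3 SD, cut at about 40% in these data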;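 note: peak over basal fluorescence ratio in a 140 s read after ATP addition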
CHO parental Ca – ATP-evoked calcium signal inhibitors, parental CHO, primary screen, counter-screen for OX1R antagonist project, cell-based, fluorescence, Fluo-8 calcium dye; parental CHO-K1, ATP-induced calcium, Fluo-8 fluorescence; inhibition, % at 5.6 µM; 330,000 tested, 0.63% active; AID 463079, 2010;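 active = inhibition above that plate's mean sample inhibition plus 3 SD, cut at about 26% in these data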;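 note: 0% = ATP-challenged DMSO wells and 100% = DMSO wells without ATP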
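Material: parental CHO cells / Compound: single nominal dose of 5.6 µM per compound / Signal: Fluo-8 fluorescence / Replicates: singlicate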
CHO-K1 Ca antag – M1 antagonist counterscreen hit in parental CHO-K1 cells | ATP-induced calcium, Fluo-8 fluorescence | inhibition, % at 3 µM | 360,000 tested, 0.6% active | AID 602250;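 active = inhibition above a per-plate cutoff, the plate's mean sample inhibition plus 3 SD, cut at about 24% in these data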;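 note: 0% = DMSO plus EC80 ATP and 100% = DMSO alone without ATP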
CHO-K1 Ca ag – counter-screen for M1 agonists: effect in parental CHO-K1 cells; activation, % at 3 µM; 360,000 tested, 0.48% active; Fluo-8 calcium fluorescence; scaled to maximal ATP response, vehicle zero; in the data active = activation above about 15%;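 note: untransfected CHO-K1 host cells lacking M1 receptor as counterscreen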
OX1R antag-2 – antagonists of human orexin 1 receptor (OX1R); AID 485270, 2010; OX1R-expressing cells, FRET antagonist read-out; inhibition, % at 6.6 µM; 330,000 tested, 1.8% active; Orexin/Hypocretin receptor type 1 (Homo sapiens), O43613; in the data active = inhibition mostly above about 38%, no sharp cut-off; inactive = mostly below about 40%;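 note: 0% = agonist challenge alone and 100% = reference antagonist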
OX1R HTRF conf – OX1R (HCRTR1) antagonists, confirmation, cell-based, HTRF | shares compounds with OX1R antag-2 | OX1R-expressing cells, HTRF antagonist assay | inhibition, % at 6.6 µM | 1,800 tested, 49% active; in the data active = inhibition above about 55%;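 note: CHO cells expressing OX1R stimulated with orexin A at about EC80; 0% = agonist challenge alone and 100% = reference antagonist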
CHO-K1 HTRF cnt – signal inhibition in parental CHO-K1 cells, counter-screen for OX1R antagonist project, cell-based, HTRF; shares compounds with OX1R antag-2; HTRF counterscreen; inhibition, % at 6.6 µM; 1,800 tested, 48% active; in the data active = inhibition above about 17%;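 note: 0% = agonist challenge with vehicle and 100% = vehicle alone without agonist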
* marks the source's active call; other numbers are inactive results; x = no result given.

SMILES | OX1R antag-1 | M1 PAM parental | CHO parental Ca | CHO-K1 Ca antag | CHO-K1 Ca ag | OX1R antag-2 | OX1R HTRF conf | CHO-K1 HTRF cnt
O=S(=O)(Nc1nc2ccccc2nc1NCc1ccco1)c1ccc(F)cc1 | -27 | 14 | -12 | -3 | 4 | 171* | 18 | 3
CC(=O)N(C1=C(N2CCOCC2)C(=O)c2ccccc2C1=O)c1ccc(C(=O)O)cc1 | -9 | 13 | -10 | -8 | 1 | 125* | 98* | 86*
COc1cc(CNC(C)c2ccccc2)cc(Cl)c1OCC(=O)Nc1ccccc1 (stereo not drawn) | -29 | 13 | -15 | -12 | 4 | 10 | x | x
O=C(CSc1nnnn1-c1ccccc1)Nc1ccc(Cl)cc1 | -2 | 11 | -8 | -7 | 1 | 11 | x | x
CCOc1ccc(-c2nnc(-c3cccs3)o2)cc1 | -25 | 19 | -12 | -14 | 0 | 21 | x | x
Cc1ccc2nc3c(cc(C(=O)NCCc4ccccc4)c(=N)n3CCN3CCOCC3)c(=O)n2c1 | -9 | 8 | -20 | -3 | 2 | 97* | 64* | 69*
CCc1nnc(NC(=O)CCC(=O)NC2CC2)s1 | -4 | -3 | -4 | -8 | 1 | -4 | x | x
COc1ccc(/C=C2\SC(=S)N(c3cccnc3)C2=O)cc1 | -22 | 8 | -1 | 1 | 15 | 20 | x | x
CC1=NN(C(N)=S)C(=O)C1N=Nc1ccccc1C (stereo not drawn) | -23 | 3 | -31 | 5 | 0 | 96* | 31 | 17*
COc1ccccc1C(C)Nc1ccc(S(=O)(=O)N2CCN(C)CC2)cc1[N+](=O)[O-] (stereo not drawn) | -22 | -19 | -27 | 22 | 0 | 9 | x | x
CCOc1ccc(N(CC(=O)N/N=C/c2cc([N+](=O)[O-])ccc2Cl)S(C)(=O)=O)cc1 | 13 | 15 | 0 | -9 | 0 | 81* | 22 | 7
O=C(O)C1CCN(S(=O)(=O)c2cccc3nsnc23)CC1 | -10 | 13 | -8 | -10 | 0 | 33 | x | x
O=[N+]([O-])c1cc(-c2nc(-c3ccncc3)no2)cc([N+](=O)[O-])c1 | -31 | 13 | 0 | 3 | 0 | 78* | 72* | 63*
Cc1csc(-c2cnn(-c3ccccc3)c2NC(=O)c2cccc(C(F)(F)F)c2)n1 | -15 | -8 | -14 | 11 | 0 | 10 | x | x
Cc1ccc(CCN2CCN=C2Nc2ccccc2)cc1 | -4 | 11 | 6 | -4 | 0 | 16 | x | x
CCOC(=O)C1=C(O)C(=O)N(c2ccc(S(N)(=O)=O)cc2)C1c1ccc([N+](=O)[O-])cc1 (stereo not drawn) | 8 | 13 | -2 | -9 | 0 | 28 | x | x
CCCNCC(=O)Nc1sc2c(c1C(=O)Nc1c(C)n(C)n(-c3ccccc3)c1=O)CCCC2 | x | 8 | x | 2 | 0 | x | x | x
OCc1cn(-c2ccccc2)nc1-c1cc2ccccc2o1 | -13 | 10 | 0 | -19 | 1 | 81* | 35 | 12
Cn1c(=O)c2nc3ccccc3nc2n(C)c1=O | 13 | 17 | 7 | -16 | 0 | 160* | 92* | 95*
Cc1ccc(C(=O)Nn2cnnc2)cc1S(=O)(=O)N1CCOCC1 | -5 | -13 | -2 | 3 | 0 | 86* | 13 | -7
Cc1ccc(NC(=O)COc2ccccc2)cc1S(=O)(=O)N1CCCCCC1 | -28 | 10 | -9 | -15 | 6 | 98* | 20 | 5
CCOC(=O)C1(CC)NC(c2cccc(F)c2)C2C(=O)N(CC)C(=O)C21 (stereo not drawn) | -6 | 11 | -3 | -4 | -1 | 89* | 11 | -2
CCOc1cc(/C=C2\NC(=O)NC2=O)cc([N+](=O)[O-])c1O | -3 | -11 | -6 | -4 | 0 | 128* | 58* | 69*
